MrgX1 antag = antagonists of human MrgX1 receptor, primary screen, HEK293 cells, Fluo-4 calcium flux; Mas-related G-protein coupled receptor member X1 (Homo sapiens), Q96LB2; BAM8-22 antagonism; stronger effect = lower value; B-score at 10 µM; actives 1.3% (n = 310,000); AID 588676, 2011;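 active = calcium-response B-score plate-corrected more than 3 library SD below zero, starting fluorescence within 5 deviations, no agonist response on first addition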;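 also: peak minus trough fluorescence over baseline after final BAM8-22 challenge near maximal dose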
Target sequence (Q96LB2 whole entry, looked up): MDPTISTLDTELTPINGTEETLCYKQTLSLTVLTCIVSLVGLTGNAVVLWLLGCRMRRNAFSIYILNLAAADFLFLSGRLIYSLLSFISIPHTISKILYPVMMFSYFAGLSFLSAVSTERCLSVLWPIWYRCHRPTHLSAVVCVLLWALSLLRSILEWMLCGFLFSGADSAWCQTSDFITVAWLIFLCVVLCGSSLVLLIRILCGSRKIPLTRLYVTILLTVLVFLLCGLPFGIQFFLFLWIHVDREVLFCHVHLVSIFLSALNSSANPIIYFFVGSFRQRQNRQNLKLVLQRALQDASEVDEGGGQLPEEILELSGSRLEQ
MrgX1 agonist = agonists of human MrgX1 receptor, primary screen, HEK293 cells, Fluo-4 calcium flux | actives 0.44% (n = 310,000) | Fluo-4 calcium fluorescence, agonist mode; stronger effect = higher value | B-score at 10 µM | Mas-related G-protein coupled receptor member X1 (Homo sapiens), Q96LB2 | AID 588627, 2011;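 active = calcium response B-score plate-corrected fluorescence ratio at least 3 library SD, with starting fluorescence B-score inside 5 SD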
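Test system: HEK293 cells stably expressing human MrgX1 receptor; Input: fifteen thousand cells per well; Dosing: compound delivered in addition one of three; Schedule: overnight seeding, then 1 h dark dye loading; Technique: Fluo-4 NW calcium fluorescence; Measure: B-scored fluorescence response ratio; Controls: positive and negative controls per plate.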
RGS4 block = RGS4 inhibitors, primary screen, cell-based, HEK293 M3R inducible RGS4, calcium flux; Regulator of G-protein signaling 4 (Homo sapiens), P49798; Fluo-4 calcium flux; stronger effect = higher value; triggered by carbachol at its EC20; B-score at 10 µM; actives 0.45% (n = 310,000); AID 463165, 2010;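 active = B-score, a plate-corrected calcium signal, over three deviations above library mean, with baseline fluorescence within five deviations of library mean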;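 also: RGS4 expression induced by doxycycline in cells with stable M3 receptor; B-score is computed from the integrated fluorescence ratio over baseline after carbachol; higher B-score means a larger calcium signal and so more RGS4 inhibition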
Target sequence (P49798 whole entry, looked up): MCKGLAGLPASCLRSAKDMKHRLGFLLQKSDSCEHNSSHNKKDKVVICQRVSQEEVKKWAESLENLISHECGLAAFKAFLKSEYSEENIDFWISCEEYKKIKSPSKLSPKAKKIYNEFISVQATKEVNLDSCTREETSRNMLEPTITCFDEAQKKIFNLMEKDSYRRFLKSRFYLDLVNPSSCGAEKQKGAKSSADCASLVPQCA
RGS4 pot = RGS4 potentiators or activators, primary screen, cell-based, HEK293 M3R inducible RGS4, calcium flux | AID 463111, 2010 | carbachol calcium flux Fluo4; stronger effect = lower value | B-score at 10 µM | actives 0.92% (n = 310,000);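 active = B-score of the integrated calcium signal more than 4 SD below the library mean, with starting fluorescence not abnormally high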;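 also: negative B-score means reduced calcium response which marks RGS4 activation or potentiation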
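Material: M3R-expressing HEK293 line, RGS4 induced by doxycycline | Schedule: Overnight RGS4 induction, 30 min dye load 37 °C, 20 min compound RT | Measured by: Fluo4 fluorescence kinetic imaging of calcium | Read-out: Integrated calcium ratio converted to B score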
MrgX1 allo act = positive allosteric modulators of MrgX1, primary screen, HEK293 cells, Fluo-4 calcium flux. AID 588675, 2011. actives 0.63% (n = 310,000). FDSS; stronger effect = higher value. B-score at 10 µM. Mas-related G-protein coupled receptor member X1 (Homo sapiens), Q96LB2;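 active = plate-corrected calcium response at least 3 library SD above typical, normal starting fluorescence, not activating the receptor alone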;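 also: compound read alongside a low EC10 to EC30 dose of BAM8-22 agonist; peak minus trough fluorescence over baseline measured at the second addition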
MrgX1 allo conf = MrgX1 positive allosteric modulators, duplicate retest, confirmation, HEK293 cells, Fluo-4 calcium flux; actives 13% (n = 1,200); shares compounds with MrgX1 allo act; activation (ratio percentage), % at 10 µM; Fluo-4 calcium fluorescence, FDSS; AID 602413, 2012;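 active = ratio at least 3 SD above the weak peptide control, stable starting fluorescence, no direct agonism earlier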;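 also: compound followed by low BAM8-22 agonist challenge near EC20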
HEK293 Ca flux = nonspecific calcium signal in parental HEK293, confirmation, counter-screen for MrgX1 antagonist project, parental HEK293 cells, Fluo-4 calcium flux; shares compounds with MrgX1 antag; Fluo-4 calcium fluorescence, FDSS; fluorescence ratio F(max-min)/F0 at 10 µM; actives 2% (n = 4,000); AID 624111, 2012;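 active = duplicate-averaged calcium fluorescence ratio at least three times the standard deviation of buffer wells, a nonspecific response in parental cells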
HEK293 Ca counter = calcium response in parental HEK293 cells, primary screen, counter-screen for MrgX1 allosteric activator project, cell-based, Fluo-4 calcium flux, duplicate; shares compounds with MrgX1 antag; Fluo-4 fluorescence ratio; stronger effect = higher value; fluorescence ratio F(max-min)/F0 at 10 µM; actives 0.4% (n = 4,000); AID 624114, 2012;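 active = calcium fluorescence ratio, averaged over duplicates, at least 3 SD of the buffer-well ratio, meaning a nonspecific response in receptor-free cells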;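 also: untransfected parental HEK293 lacking MrgX1 used as counterscreen for MrgX1 allosteric activators; fluorescence change taken during the second addition on a kinetic imager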
HEK293 Ca cntr2 = calcium response in parental HEK293 cells, primary screen, counter-screen for MrgX1 agonist project, cell-based, Fluo-4 calcium flux, duplicate, agonist mode | shares compounds with MrgX1 antag | Fluo-4 calcium fluorescence (FDSS); stronger effect = higher value | fluorescence ratio F(max-min)/F0 at 10 µM | actives 8.7% (n = 4,000) | AID 624115, 2012;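 active = calcium fluorescence ratio at least three times the spread of buffer wells, meaning a non-specific response in parental cells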
Each line names hits and unclear results; the compound was inactive in the other large screens (follow-up assays come after a bar, where shown). Most compounds without a hit are left out; they make up all but 3.5% or so of the library.

Cc1cc(NC(=O)c2cccc(S(=O)(=O)N3CC(c4ccccc4)CC3=O)c2)no1 (stereo not drawn)	MrgX1 allo act 8.3 | MrgX1 allo conf inactive | HEK293 Ca flux inactive | HEK293 Ca counter inactive | HEK293 Ca cntr2 inactive
CCN1C=C(Cc2ccccc2C)C2=C(C1)C(c1ccccc1C)C(C#N)=C(N)O2 (stereo not drawn)	MrgX1 allo act 18.1 | MrgX1 allo conf inactive | HEK293 Ca flux inactive | HEK293 Ca counter inactive | HEK293 Ca cntr2 inactive
COc1ccc(-c2nn(-c3ccccc3)cc2C=O)cc1[N+](=O)[O-]	none
CCOC(=O)c1cnc2cc(F)c(F)cc2c1N1CCN(C)CC1	none
COc1ccc(C2=CC(=O)CCC2)cc1	none
CCC(=O)N(CCc1ccccc1)Cc1cc2cc(OC)ccc2[nH]c1=O	MrgX1 allo act 10 | MrgX1 allo conf inactive | HEK293 Ca flux inactive | HEK293 Ca counter inactive | HEK293 Ca cntr2 inactive
CC(=O)N(CCc1ccccc1)Cc1cc2ccc(C)c(C)c2[nH]c1=O	MrgX1 allo act 8.6 | MrgX1 allo conf 2.4% | HEK293 Ca flux inactive | HEK293 Ca counter inactive | HEK293 Ca cntr2 inactive
COc1ccccc1C(=O)N1CCN(CCNC(=O)C(=O)Nc2ccc(Br)c(C)c2)CC1	none
Cn1c(=O)c2c(nc(CN3CCc4ccccc4C3)n2Cc2ccccc2)n(C)c1=O	MrgX1 allo act 16.5 | MrgX1 allo conf 13.1% | HEK293 Ca flux inactive | HEK293 Ca counter inactive | HEK293 Ca cntr2 inactive
CC1CC(C)CN(C2CCCCC2NS(=O)(=O)c2ccc(Cl)cc2)C1 (stereo not drawn)	MrgX1 allo act 8.24 | MrgX1 allo conf inactive | HEK293 Ca flux inactive | HEK293 Ca counter inactive | HEK293 Ca cntr2 inactive
O=C(O)c1cc([N+](=O)[O-])ccc1N1CCCCC1	none
COC(=O)c1ccc(NS(=O)(=O)c2ccc(Cl)cc2)o1	MrgX1 allo act 22 | MrgX1 allo conf 12.4% | HEK293 Ca flux inactive | HEK293 Ca counter inactive | HEK293 Ca cntr2 inactive
CCN(CC)C(=O)Oc1cc(=O)n2c3c(cccc13)CCC2	none
Clc1ncnc2scc(-c3ccc(Br)cc3)c12	none
CCOc1cc2[nH]c(=S)n(Cc3ccc(C(=O)O)cc3)c(=O)c2cc1OCC	none
COc1ccccc1COc1ccc2c(C)c(CC(=O)O)c(=O)oc2c1C	MrgX1 allo act 13 | MrgX1 allo conf inactive | HEK293 Ca flux inactive | HEK293 Ca counter inactive | HEK293 Ca cntr2 inactive
CC(C)(C)c1ccc(OCCCN2CCCC2)cc1	none
CCC(CC)C1=NN2C(=N)/C(=C/c3ccc(OC(=O)c4ccco4)cc3)C(=O)N=C2S1	none
CCCCn1c(=O)[nH]c(=O)c2c1ncn2Cc1ccco1	none
CCCCN1C(=O)NC(NC(=O)c2ccco2)(C(F)(F)F)C1=O (stereo not drawn)	none
CCOC(=O)/C(C#N)=C/c1cc2ccc(C)cc2nc1Cl	none
CCN(CC)C(=O)c1cc2sc3ccccc3c2s1	MrgX1 allo act 9.13 | MrgX1 allo conf inactive | HEK293 Ca flux inactive | HEK293 Ca counter inactive | HEK293 Ca cntr2 inactive
C(#Cc1ccccc1)CN1CCCCC1	none
Cc1[nH]c2c(ccc3ccccc32)c1C1C(CCN)C1(C)C (stereo not drawn)	none
CCc1[nH]nc2c1C(c1ccc(C)o1)C(C#N)=C(N)O2 (stereo not drawn)	MrgX1 allo act 7.6 | MrgX1 allo conf inactive | HEK293 Ca flux inactive | HEK293 Ca counter inactive | HEK293 Ca cntr2 inactive
Cc1cn2nc(N)c3ccccc3c2n1	none (no result: RGS4 block, RGS4 pot)
CC1Oc2ccccc2N(CC(=O)NCCc2ccccc2)C1=O (stereo not drawn)	none
CC(=O)Oc1ccc2oc(=O)c3c(c2c1)CCCN3C(=O)CN1CCOCC1	none
c1coc(-c2nc3nc4ccccc4nc3n2CC2CCCO2)c1 (stereo not drawn)	none
O=C(Nc1ccccc1F)Nc1ccccc1F	MrgX1 allo act 7.2 | MrgX1 allo conf inactive | HEK293 Ca flux inactive | HEK293 Ca counter inactive | HEK293 Ca cntr2 inactive
CCC(C)Sc1cc(-c2nc3ccc(C)cn3c2NCc2ccccc2)ccc1OC (stereo not drawn)	none
COc1ccc(CN(CC2CCCO2)C(=O)c2cc3sccc3n2C)c(OC)c1 (stereo not drawn)	MrgX1 allo act 6.45 | MrgX1 allo conf inactive | HEK293 Ca flux inactive | HEK293 Ca counter inactive | HEK293 Ca cntr2 inactive
COc1ccc(C2(C(=O)Nc3ccc(OC)cc3OC)CCCC2)cc1	MrgX1 allo act 12.4 | MrgX1 allo conf inactive | HEK293 Ca flux inactive | HEK293 Ca counter inactive | HEK293 Ca cntr2 inactive
COc1cc(/C=C(/C#N)C(=O)NCc2ccccc2)cc(OC)c1OC	MrgX1 allo act 36 | MrgX1 allo conf inactive | HEK293 Ca flux inactive | HEK293 Ca counter inactive | HEK293 Ca cntr2 inactive
COc1ccccc1OCC(=O)N/N=C1/C=C(C)CC1	none
Cc1cc(C)cc(-c2nnc(SCc3ccc(C(=O)O)cc3)o2)c1	MrgX1 allo act 7.4 | MrgX1 allo conf inactive | HEK293 Ca flux inactive | HEK293 Ca counter inactive | HEK293 Ca cntr2 inactive
CN(C)c1nc(N)nc(N(c2ccccc2)c2ccccc2)n1	MrgX1 allo act 7.44 | MrgX1 allo conf inactive | HEK293 Ca flux inactive | HEK293 Ca counter inactive | HEK293 Ca cntr2 inactive
Cc1ccc(NCC(=O)Nc2ccc(Br)cc2)cc1F	MrgX1 allo act 8.06 | MrgX1 allo conf inactive | HEK293 Ca flux inactive | HEK293 Ca counter inactive | HEK293 Ca cntr2 inactive
